{"source": "paper PMC12102734", "about": "(Protein Science : A Publication of the Protein Society, 2025)", "key": {"[1]": {"target": "T1, Sm20S β2 subunit (Schistosoma mansoni, UniProt G4VSW3)", "T1 sequence (G4VSW3 39-281)": "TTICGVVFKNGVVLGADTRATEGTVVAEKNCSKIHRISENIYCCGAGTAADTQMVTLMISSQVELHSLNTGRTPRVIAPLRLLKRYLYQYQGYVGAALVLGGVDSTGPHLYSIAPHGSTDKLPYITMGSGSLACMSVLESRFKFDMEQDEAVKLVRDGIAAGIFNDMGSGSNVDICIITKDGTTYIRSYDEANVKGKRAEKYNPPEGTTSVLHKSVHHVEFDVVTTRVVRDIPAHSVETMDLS", "assay": "Inhibition of single-step enriched Sm20S, mca-FnKRR-K", "assay_type": "biochemical", "how_it_was_run": "(§1)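 Single-step enriched Sm20S: S. mansoni extract precipitated with ammonium sulfate (30% then 60% saturation, 60 min each on ice), resuspended in 100 mM Tris-HCl pH 7.5, 100 μM E-64, and concentrated on a 100 kDa filter. Assay buffer contained pepstatin, E-64 and AEBSF. Extract was incubated with test compound 1 h at RT, and cleavage of internally quenched mca/K(dnp) substrates was read at 24°C (ex/em 320/400 nm). Technical triplicates, curve fitting.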"}, "[2]": {"system": "20S proteasome β5 subunit (single-step enriched extracts)", "assay": "Proteasome inhibition in three Schistosoma species, β5 substrate Ac-FNKL-amc", "assay_type": "biochemical, S. mansoni, S. haematobium, S. japonicum", "conditions": "for inhibition of β5 activity, three Schistosoma species: extracts pre-incubated 1 h with 500 nM inhibitor; for reduction of β5 activity, across three Schistosoma species: 250 nM inhibitor", "how_it_was_run": "(§2)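 Extracts of S. mansoni, S. haematobium and S. japonicum adults were enriched by 30%/60% ammonium sulfate precipitation. Extracts (S. haematobium 0.625 μg/μL; others 1.25 μg/μL) were preincubated 1 h with 500 nM test compound (one also at 250 nM) or 0.125% DMSO. An equal volume of substrate was then added: 20 μM β1 or β2 mca/K(dnp) substrate, or 40 μM β5 Ac-FNKL-amc. Read at 24°C, triplicate wells.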"}, "[3]": {"system": "20S proteasome β1 subunit (single-step enriched extracts)", "assay": "Proteasome inhibition in three Schistosoma species, β1 substrate mca-VDQMDGW-K", "assay_type": "biochemical, S. mansoni, S. haematobium, S. japonicum", "how_it_was_run": "as §2"}, "[4]": {"target": "T1, Sm20S β2 subunit", "assay": "Concentration-response assay, purified Sm20S, Boc-LRR-amc substrate", "assay_type": "biochemical", "conditions": "for inhibition at 0.5 µM: 2 h, read-out: reduction of β2 activity (Boc-LRR-amc)", "how_it_was_run": "(§3)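 Sm20S purified from adult worm homogenate by 30%/60% ammonium sulfate precipitation, gel filtration and DEAE anion exchange. Test compound was 3-fold serially diluted in DMSO, then diluted 250-fold into 20 mM Tris-HCl pH 7.5, 0.02% SDS with 20 nM enzyme. After 15 min preincubation, an equal volume of 20 μM substrate was added: Z-LLE-amc (β1), Boc-LRR-amc (β2) or Suc-LLVY-amc (β5). Read at RT for 2 h every 2 min. Max velocity over eight reads, normalized to 0.1% DMSO control, four-parameter logistic fit.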"}, "[5]": {"target": "T2, Sm20S β1 subunit (Schistosoma mansoni, UniProt G4V926)", "T2 sequence (G4V926 1-225)": "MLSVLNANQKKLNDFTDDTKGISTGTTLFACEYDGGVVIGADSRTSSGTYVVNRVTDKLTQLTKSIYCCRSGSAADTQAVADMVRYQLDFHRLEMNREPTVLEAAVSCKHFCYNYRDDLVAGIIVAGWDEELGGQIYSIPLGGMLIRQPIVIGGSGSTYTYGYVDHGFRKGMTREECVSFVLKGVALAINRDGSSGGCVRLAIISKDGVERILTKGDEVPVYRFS", "assay": "Concentration-response assay, purified Sm20S, Z-LLE-amc substrate", "assay_type": "biochemical", "how_it_was_run": "as §3"}, "[6]": {"target": "T2, Sm20S β1 subunit", "assay": "Inhibition of purified Sm20S, caspase-3 substrate mca-VDQMDGW-K", "assay_type": "biochemical", "conditions": "100 nM inhibitor, 10 μM substrate"}, "[7]": {"target": "T3, Sm20S β5 subunit (Schistosoma mansoni, UniProt A0A5K4F079)", "T3 sequence (A0A5K4F079 63-264)": "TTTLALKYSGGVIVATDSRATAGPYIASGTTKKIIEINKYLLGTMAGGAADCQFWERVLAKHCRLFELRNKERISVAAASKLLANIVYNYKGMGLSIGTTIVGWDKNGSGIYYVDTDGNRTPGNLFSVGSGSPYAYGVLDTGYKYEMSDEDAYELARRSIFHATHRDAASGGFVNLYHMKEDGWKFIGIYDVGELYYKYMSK", "assay": "Concentration-response assay, purified Sm20S, Suc-LLVY-amc substrate", "assay_type": "biochemical", "conditions": "500 nM inhibitor", "how_it_was_run": "as §3"}, "[8]": {"target": "T2, Sm20S β1 subunit", "assay": "Inhibition of single-step enriched Sm20S, mca-VDQMDGW-K", "assay_type": "biochemical", "how_it_was_run": "as §1"}, "[9]": {"system": "20S proteasome β2 subunit (single-step enriched extracts)", "assay": "Proteasome inhibition in three Schistosoma species, β2 substrate mca-FnKRR-K", "assay_type": "biochemical, S. mansoni, S. haematobium, S. japonicum", "conditions": "extracts pre-incubated 1 h with 500 nM inhibitor", "how_it_was_run": "as §2"}, "[10]": {"system": "Sm20S", "assay_type": "biochemical, Schistosoma mansoni", "conditions": "purified Sm20S", "how_it_was_run": "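Purified Sm20S at 10 nM was given 2-fold serial dilutions of each substrate and fluorescence was read at 24°C. Ex/em was 360/460 nm for amc and 320/400 nm for mca substrates. Ranges were 2–500 μM for the β1 pair and 6.25–500 μM for the β2 pair. Relative activity was normalized to the rate at 500 μM (β1 pair), 500 μM Boc-LRR-amc vs 31.25 μM mca-FnKRR-K(dnp) (β2), and 100 μM (β5 pair). Technical triplicates.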"}}, "note": "mca = not defined here", "data": [{"molecule": "CC(C)C[C@H](NC(=O)[C@H](Cc1ccccc1)NC(=O)c1cnccn1)B(O)O", "note": "[BTZ, bortezomib]", "values": [{"measurement": "inhibition of β2 activity with new substrate mca-FnKRR-K(dnp)", "setting": "[1]; 10 μM inhibitor", "value": "did not inhibit"}, {"measurement": "reduction of β2 activity", "setting": "[1]; up to 5 μM inhibitor", "value": "No reduction"}, {"measurement": "inhibition of β5 activity, three Schistosoma species", "setting": "[2]", "value": "preferentially inhibited"}, {"measurement": "inhibition of β1 activity, three Schistosoma species", "setting": "[3]; extracts pre-incubated 1 h with 500 nM inhibitor", "value": "preferentially inhibited"}, {"measurement": "inhibition of β2 activity with old substrate Boc-LRR-amc", "setting": "[4]; 10 μM inhibitor", "value": "completely inhibited"}, {"measurement": "inhibition at 0.5 µM", "setting": "[4]", "value": "~35", "unit": "%"}, {"measurement": "reduction of β1 activity (Z-LLE-amc)", "setting": "[5]; 500 nM inhibitor, purified Sm20S", "value": "strongly inhibited"}, {"measurement": "inhibition of mca-VDQMD*GW-K(dnp) hydrolysis by Sm20S", "setting": "[6]", "value": "inhibited"}, {"measurement": "inhibition of β5 activity (Suc-LLVY-amc)", "setting": "[7]", "value": "strongly inhibited"}]}, {"molecule": "CC(C)C[C@H](NC(=O)[C@H](CCc1ccccc1)NC(=O)CN1CCOCC1)C(=O)N[C@@H](Cc1ccccc1)C(=O)N[C@@H](CC(C)C)C(=O)[C@@]1(C)CO1", "note": "[CFZ, carfilzomib]", "values": [{"measurement": "inhibition of β5 activity, three Schistosoma species", "setting": "[2]", "value": "inhibited β5 and β2 more than β1"}, {"measurement": "inhibition of β1 activity with new substrate mca-VDQMDGW-K(dnp)", "setting": "[8]; 10 μM inhibitor, single-step enriched Sm20S", "value": "only partially inhibitory"}, {"measurement": "inhibition at 5 µM", "setting": "[8]; read-out: inhibition of β1 subunit", "value": 15, "unit": "%"}, {"measurement": "inhibition at 0.5 µM", "setting": "[4]", "value": "~40", "unit": "%"}, {"measurement": "inhibition of β1 activity with old substrate Z-LLE-amc", "setting": "[5]; 10 μM inhibitor", "value": "fully inhibited"}, {"measurement": "inhibition at 0.5 µM", "setting": "[5]; 2 h, read-out: reduction of β1 activity (Z-LLE-amc)", "value": "~40", "unit": "%"}, {"measurement": "inhibition of β5 activity (Suc-LLVY-amc)", "setting": "[7]", "value": "strongly inhibited"}, {"measurement": "inhibition of β2 activity, three Schistosoma species", "setting": "[9]", "value": "inhibited β5 and β2 more than β1"}]}, {"molecule": "CCCCCC(=O)N[C@@H](Cc1c[nH]c2ccccc12)C(=O)N[C@@H](Cc1c[nH]c2ccccc12)C(=O)N[C@@H](Cc1ccccc1)C(=O)[C@@]1(C)CO1", "note": "[CP‐17]", "values": [{"measurement": "reduction of β5 activity, across three Schistosoma species", "setting": "[2]", "value": "> 90", "unit": "%"}, {"measurement": "reduction in β1 activity, across three Schistosoma species", "setting": "[3]; 250 nM inhibitor", "value": "little inhibition"}]}, {"molecule": "C[C@@]12OC(=O)[C@]1([C@@H](O)[C@@H]1C=CCCC1)NC(=O)[C@@H]2CCCl", "note": "[MZB, marizomib]", "values": [{"measurement": "reduction of β5 activity, across three Schistosoma species", "setting": "[2]", "value": "complete inactivation"}]}, {"molecule": "Ac‐FNKL‐amc", "values": [{"measurement": "cleavage rate relative to Suc-LLVY-amc", "setting": "[10]; both substrates at 25 μM, β5", "value": "~ 4 fold"}, {"measurement": "substrate concentration at which cleavage is maximal", "setting": "[10]; β5 substrate", "value": 25, "unit": "µM"}]}, {"molecule": "Boc‐LRR‐amc", "values": [{"measurement": "cleavage by Sm20S over substrate concentration range", "setting": "[10]; 6.25-500 μM substrate, β2", "value": "steadily increased across the entire concentration range"}]}, {"molecule": "mca‐VDQMDGW‐K(dnp)‐NH2 (mca-VDQMDGW-{K(dnp)-NH2}; reading uncertain; also: printed as mca‐VDQMDGW‐K(dnp)‐NH2)", "values": [{"measurement": "cleavage efficiency relative to LLE-amc", "setting": "[10]; between 16 and 250 μM substrate, β1", "value": "~ 2 fold"}]}]}
